System: MS2 coat protein
Experiment: apparent Kd, MS2 coat protein; higher = weaker binding; RNA-MaP array; FMN 200 µM where present
Outline: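 Each design was made on Illumina sequencing-chip clusters by stalled E. coli RNA polymerase and titrated with SNAP-549-labelled MS2 coat protein from 0.7 or 1.5 nM, doubling to 3 µM, in the absence and then the presence of constant ligand. The buffer was 100 mM Tris-HCl pH 7.5, 80 mM KCl, 4 mM MgCl2, BSA, DTT, yeast tRNA and Tween-20. The apparent Kd is the median of filtered per-cluster fits of binding curves, with green signal normalised to red-channel RNA signal and control-cluster median Fmax.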

[1] = designed as: OFF switch for flavin mononucleotide, no ligand
[2] = ligand present: flavin mononucleotide, designed as: OFF switch for flavin mononucleotide
[3] = designed as: ON switch for flavin mononucleotide, no ligand
[4] = ligand present: flavin mononucleotide, designed as: ON switch for flavin mononucleotide

| Sequence | apparent Kd [1] | apparent Kd [2] | apparent Kd [3] | apparent Kd [4] |
| --- | --- | --- | --- | --- |
| UCGGCCGCUGGGUUGUACGAUGACAGAAGGGCACACCGGGUGCCGCACAUGAGGAUCACCCAUGUGCAGGAUAUGUCAUCCUGA | 11.1 nM | 8.25 nM |  |  |
| AUUUCGUCAGGAUAUCCUAGUAAUUGUUUCAUAUUUUCAUAGGAGAAGGGACAUGAGGAUCACCCAUGUUUGUC | 25.5 nM | 24.5 nM |  |  |
| UAGUAGGUAGGAUAUACAUGGAUAUACAUUCAUGUGGACCUACAUGAGGAUCACCCAUGUAGAAGGACCUACUA | 38.1 nM | 88.9 nM |  |  |
| AUUAUUGACGAAGGAUAUGGAUACAUGAGGAUCACCCAUGUAUAUUUUGUGAUCAUAUUUAUGAUCCAGAAGGUCGUUGUUUAU | 37.3 nM | 113 nM |  |  |
| UGCAGCGUGCACAUGAGGAUCACCCAUGUGCCAGUGAACGCACAGGAUAUGCAAUCGUACGGCUAGCAGAAGGGUGGGUCUCAC |  |  | 7.65 nM | 6.45 nM |
| ACUUGACAUGAGGAUCACCCAUGUCAGGAUAUAGUAGGACAAAUAAAUAAAAGUUCUACUAGAAGGGACUUGGG | 25.1 nM | 45.3 nM |  |  |
| AACCAGUUGGUAGGAUAUGGUGCAGUGCCCGUACCAGAAGGACCAACAUGAGGAUCACCCAUGUUGGAAAGUCAACAUUAAUGA | 6.32 nM | 11.8 nM |  |  |
| AAGGGCGUGAUAACGCUCAUUAAAACAUGAGGAUCACCCAUGUAGGAUAUCCUACCGAAAUGGUAGGAGAAGGACAAGCAAUGA | 21.9 nM | 20.8 nM |  |  |
| UAGUAUAAGGGCAUUACACAUGAGGAUCACCCAUGUACGUUAGAGGAUAUGCAUUACAGUUGAACGUAGAAGGUUAGAGAAGGG | 73.6 nM | 80.3 nM |  |  |
| AGGCGGGCAGGAUAUGCGUACUGACGGGAAAACUGAAUGGUACAUGAGGAUCACCCAUGUAGAAGGGCUUUGAA | 50.1 nM | 38.3 nM |  |  |
| AAUAAACUCACAGGAUAUAGCAGAGGUCGCGUAAACUUACAGGCGACUAUGCUAGAAGGGUGACCACAUGAGGAUCACCCAUGU |  |  | 836 nM | 161 nM |
| CACAAGAAAGUCGAAGGUUGAAGUAGAAGGUCUACAACAUGACAUGAGGAUCACCCAUGUGCUAAGAAGGAUAUGCUUUAAUCG | 8.71 nM | 7.12 nM |  |  |
| UAGAACCUAGGAUAUACUUGGACCACUAAUGCACAGAUAUAACAUGAGGAUCACCCAUGUAGAAGGAGGAGUAA | 40.4 nM | 32.4 nM |  |  |
| UCACUCAAGUUAGGAUAUGGAUCGGAAAACGAUCCAGAAGGAACAUGGGAACAUGAGGAUCACCCAUGUUCCAGAAACGAGUGA |  |  | 413 nM | 155 nM |
| UCAUAUUUACAAGGAUAUCAAUUAUUUAUACAUCCUACAUGAGGAUCACCCAUGUUUUUAUAUUUUGAGAAGGUGUAAUGUCGG |  |  | 44.4 nM | 40.4 nM |
| GUGUGCUGAGGAUAUACACAGGAAUAGAAGAUAAGAUAAUCACAUGAGGAUCACCCAUGUAGAAGGCAGAGUGU | 15.2 nM | 17.3 nM |  |  |
| CCAUAAAAGAUCCAAAAUUACAACAUGAGGAUCACCCAUGUGCAGGAUAUCGUGACAGUGAAGUACGAGAAGGGCAGACACUGC | 197 nM | 208 nM |  |  |
| CCACCCUGAGGAUAUCCACCCUCAUACAUGAGGAUCACCCAUGUUCAUCCCUGAGUUCCCGGAGAAGGCAGAUUCC | 55.3 nM | 47.5 nM |  |  |
| UGUUGAUAGCAGAAGGACAUGAGGAUCACCCAUGUAUGGAUACAAAUUUAUGUAGGAUAUGCUAUUAACUAAGAGUGAGCGUUC | 9.46 nM | 42.5 nM |  |  |
| GCGGUAUUGUAAGGAUAUACUCUGUGAUGAAGAGUAGAAGGUACUUACAUGAGGAUCACCCAUGUUUAACGUGAAAAUAACCGC |  |  | 47 nM | 22.6 nM |
| AACCUAAAACAGAAGGCCAAAUACAUGAGGAUCACCCAUGUCGAAUCAUGGAGGAUAUGUUGUUAUUUACUCGCAGAUGAGUGC |  |  | 77.6 nM | 8.18 nM |
| GUGGUGUAGAUACAGGAUAUGUUGCUCGUAACAUGAGGAUCACCCAUGUAUCUAUGAGAUAAAAUGCAGAAGGGUGCACACCACU |  |  | 357 nM | 19.1 nM |
| AAAAGGCUAGGAUAUACAUGAGGAUCACCCAUGUGUACUGGACAUGCGGUAUGCGGAUGUAGAAGGAGUAUAAA | 23.4 nM | 62.4 nM |  |  |
